Measured values reported in ChEMBL document CHEMBL1154548, “Synthesis and initial evaluation of novel, non-peptidic antagonists of the alpha(v)-integrins alpha(v)beta(3) and alpha(v)beta(5)” (Bioorg Med Chem Lett, 2009).

Columns and labels:
HUVEC [1] = experiment: Inhibition of VEGF-induced HUVEC proliferation after 48 hrs; format: functional, cell-based; conditions: Homo sapiens
HUVEC [2] = experiment: Inhibition of HUVEC migration after 4 hrs; format: functional, cell-based; conditions: Homo sapiens
How it was run: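 Boyden-chamber filters were coated with vitronectin in HEPES/NaCl/divalent-cation buffer for 1 h at 37 °C, then blocked with 2% BSA for 1 h. HUVEC were added to the upper chamber at 20,000/well in migration buffer with or without compound and incubated 4 h at 37 °C. Non-migrated cells were removed; migrated cells were fixed, stained with crystal violet, photographed and quantified. Means of two experiments with SD.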

HUVEC [3] = experiment: Inhibition of FGF-induced HUVEC proliferation after 48 hrs; format: functional, cell-based; conditions: Homo sapiens
How it was run: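 HUVEC were seeded at 1000 cells/well in complete EBM-2 and cultured 24 h at 37 °C with 5% CO₂. Medium was replaced with EBM-2 containing 2% FBS, 3 ng/mL FGF and compound, and cells were grown a further 48 h. Cells were fixed in glutaraldehyde, stained with crystal violet, destained in acetic acid and read by absorbance at 595. Means of two experiments with SD.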

Integrin alpha-V = Integrin alpha-V (Homo sapiens, UniProt P06756+P18084); experiment: Binding affinity to human integrin alphavbeta5 receptor by TRF assay
How it was run: (§1)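 Wells were coated with αvβ3 or αvβ5 overnight at 4 °C in buffer A (50 mM Tris–HCl pH 7.4, 100 mM NaCl, 1 mM each MgCl₂, CaCl₂, MnCl₂), then blocked with 1% BSA for 1 h at RT. Compound and 20 nM Eu³⁺-vitronectin in buffer A plus DTPA and 0.05% BSA were added for 1 h at RT. Wells were washed, enhancement solution was added for 10 min with shaking, and time-resolved fluorescence was read.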

Integrin alpha-V/beta-3 = Integrin alpha-V/beta-3 (Homo sapiens, UniProt P05106+P06756); experiment: Binding affinity to human integrin alphavbeta3 receptor by TRF assay; how it was run: as §1
[4] = target: Integrin alpha-IIb/beta-3 (Homo sapiens, UniProt P05106+P08514); experiment: Binding affinity to human integrin […] receptor by TRF assay; format: protein-complex assay
How it was run: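 Purified αIIbβ3 coated overnight at 4 °C in buffer A (50 mM Tris–HCl pH 7.4, 100 mM NaCl, 1 mM each MgCl₂, CaCl₂, MnCl₂), then blocked with 1% BSA for 1 h at RT. Compound plus 20 nM Eu³⁺-fibrinogen in buffer A with DTPA and 0.05% BSA, 1 h at RT. After washing, enhancement solution was added for 10 min with shaking and time-resolved fluorescence was read.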

[5] = Apparent permeability across human Caco-2 cells; format: ADME, cell-based

Chain of Integrin alpha-IIb/beta-3 (P05106 27-788 limits assumed): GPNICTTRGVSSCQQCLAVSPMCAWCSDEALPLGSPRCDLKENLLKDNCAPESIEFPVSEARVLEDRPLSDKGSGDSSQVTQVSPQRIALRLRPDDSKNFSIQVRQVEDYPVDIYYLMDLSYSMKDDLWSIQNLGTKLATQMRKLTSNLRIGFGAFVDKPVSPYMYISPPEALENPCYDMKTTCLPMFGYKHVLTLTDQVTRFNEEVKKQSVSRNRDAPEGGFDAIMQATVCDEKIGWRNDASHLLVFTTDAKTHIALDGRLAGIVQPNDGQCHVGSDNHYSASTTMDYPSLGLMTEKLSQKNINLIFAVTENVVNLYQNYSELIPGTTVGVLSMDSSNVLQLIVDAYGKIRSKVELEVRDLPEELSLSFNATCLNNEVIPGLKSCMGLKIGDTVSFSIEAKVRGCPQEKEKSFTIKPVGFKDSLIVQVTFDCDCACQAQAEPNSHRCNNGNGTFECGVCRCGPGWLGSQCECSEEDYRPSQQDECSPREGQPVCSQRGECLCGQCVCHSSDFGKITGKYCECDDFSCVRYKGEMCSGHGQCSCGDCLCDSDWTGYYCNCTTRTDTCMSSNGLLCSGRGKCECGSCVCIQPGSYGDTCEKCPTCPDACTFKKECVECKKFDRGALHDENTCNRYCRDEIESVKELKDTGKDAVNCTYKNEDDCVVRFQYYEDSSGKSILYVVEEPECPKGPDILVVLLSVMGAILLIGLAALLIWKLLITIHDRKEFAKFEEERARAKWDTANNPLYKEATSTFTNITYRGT
Chain of Integrin alpha-IIb/beta-3 (P08514 32-887 limits assumed): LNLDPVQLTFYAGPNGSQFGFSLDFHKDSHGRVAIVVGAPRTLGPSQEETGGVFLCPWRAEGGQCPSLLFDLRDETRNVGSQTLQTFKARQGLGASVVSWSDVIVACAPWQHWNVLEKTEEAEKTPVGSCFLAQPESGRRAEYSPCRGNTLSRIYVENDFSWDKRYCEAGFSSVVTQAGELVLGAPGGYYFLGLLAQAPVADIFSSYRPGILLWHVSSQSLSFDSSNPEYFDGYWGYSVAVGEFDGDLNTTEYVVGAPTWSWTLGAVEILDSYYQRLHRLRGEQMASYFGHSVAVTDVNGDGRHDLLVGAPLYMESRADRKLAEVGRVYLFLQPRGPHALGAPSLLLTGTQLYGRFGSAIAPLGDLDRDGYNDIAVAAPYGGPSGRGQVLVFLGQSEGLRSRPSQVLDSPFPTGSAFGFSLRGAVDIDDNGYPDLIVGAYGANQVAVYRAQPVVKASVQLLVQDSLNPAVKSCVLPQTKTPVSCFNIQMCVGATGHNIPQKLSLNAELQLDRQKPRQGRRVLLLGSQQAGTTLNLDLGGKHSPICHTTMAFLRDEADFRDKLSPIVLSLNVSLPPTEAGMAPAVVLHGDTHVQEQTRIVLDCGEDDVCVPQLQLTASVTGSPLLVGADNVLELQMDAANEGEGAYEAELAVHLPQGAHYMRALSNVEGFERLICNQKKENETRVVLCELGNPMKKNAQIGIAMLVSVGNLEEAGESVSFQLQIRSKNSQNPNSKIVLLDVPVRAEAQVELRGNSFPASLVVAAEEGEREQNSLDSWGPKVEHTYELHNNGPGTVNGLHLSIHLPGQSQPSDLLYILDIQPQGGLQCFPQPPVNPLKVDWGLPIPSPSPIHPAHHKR
Chain of Integrin alpha-IIb/beta-3 (P08514 891-1039 limits assumed): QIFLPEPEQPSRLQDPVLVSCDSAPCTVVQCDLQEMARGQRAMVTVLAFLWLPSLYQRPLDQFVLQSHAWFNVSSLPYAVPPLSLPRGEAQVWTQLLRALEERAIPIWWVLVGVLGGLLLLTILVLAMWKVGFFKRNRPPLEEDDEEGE
Chain of Integrin alpha-V/beta-3 (P05106 27-788 limits assumed): as the sequence (P05106 27-788 limits assumed) above
Chain of Integrin alpha-V/beta-3 (P06756 31-889 limits assumed): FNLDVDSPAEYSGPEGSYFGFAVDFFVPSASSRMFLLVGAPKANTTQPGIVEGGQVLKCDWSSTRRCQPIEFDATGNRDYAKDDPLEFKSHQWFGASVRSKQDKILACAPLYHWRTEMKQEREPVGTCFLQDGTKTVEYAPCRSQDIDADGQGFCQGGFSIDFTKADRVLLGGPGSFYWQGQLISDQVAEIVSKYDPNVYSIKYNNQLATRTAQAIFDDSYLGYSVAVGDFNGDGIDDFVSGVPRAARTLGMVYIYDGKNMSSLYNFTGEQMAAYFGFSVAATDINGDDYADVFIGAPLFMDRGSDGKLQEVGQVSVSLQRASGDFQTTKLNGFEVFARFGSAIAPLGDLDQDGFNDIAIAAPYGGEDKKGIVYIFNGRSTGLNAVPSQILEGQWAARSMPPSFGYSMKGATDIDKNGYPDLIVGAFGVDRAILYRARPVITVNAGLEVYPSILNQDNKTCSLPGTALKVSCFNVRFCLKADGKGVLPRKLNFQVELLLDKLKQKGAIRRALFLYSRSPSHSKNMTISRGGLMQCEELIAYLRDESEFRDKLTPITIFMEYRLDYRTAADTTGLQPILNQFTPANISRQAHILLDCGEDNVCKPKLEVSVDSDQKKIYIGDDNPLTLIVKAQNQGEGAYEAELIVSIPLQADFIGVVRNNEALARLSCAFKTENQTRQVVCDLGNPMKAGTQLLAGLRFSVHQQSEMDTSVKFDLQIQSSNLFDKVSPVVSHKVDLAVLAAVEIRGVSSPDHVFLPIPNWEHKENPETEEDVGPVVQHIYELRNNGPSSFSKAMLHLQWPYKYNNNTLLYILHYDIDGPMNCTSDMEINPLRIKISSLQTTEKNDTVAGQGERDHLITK
Chain of Integrin alpha-V/beta-3 (P06756 891-1048 limits assumed): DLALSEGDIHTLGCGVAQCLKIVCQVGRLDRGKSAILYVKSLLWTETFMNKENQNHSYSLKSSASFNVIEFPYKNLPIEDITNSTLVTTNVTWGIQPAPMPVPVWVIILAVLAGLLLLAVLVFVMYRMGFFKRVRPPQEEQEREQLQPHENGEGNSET
Chain of Integrin alpha-V (P06756 whole entry, one chain of several): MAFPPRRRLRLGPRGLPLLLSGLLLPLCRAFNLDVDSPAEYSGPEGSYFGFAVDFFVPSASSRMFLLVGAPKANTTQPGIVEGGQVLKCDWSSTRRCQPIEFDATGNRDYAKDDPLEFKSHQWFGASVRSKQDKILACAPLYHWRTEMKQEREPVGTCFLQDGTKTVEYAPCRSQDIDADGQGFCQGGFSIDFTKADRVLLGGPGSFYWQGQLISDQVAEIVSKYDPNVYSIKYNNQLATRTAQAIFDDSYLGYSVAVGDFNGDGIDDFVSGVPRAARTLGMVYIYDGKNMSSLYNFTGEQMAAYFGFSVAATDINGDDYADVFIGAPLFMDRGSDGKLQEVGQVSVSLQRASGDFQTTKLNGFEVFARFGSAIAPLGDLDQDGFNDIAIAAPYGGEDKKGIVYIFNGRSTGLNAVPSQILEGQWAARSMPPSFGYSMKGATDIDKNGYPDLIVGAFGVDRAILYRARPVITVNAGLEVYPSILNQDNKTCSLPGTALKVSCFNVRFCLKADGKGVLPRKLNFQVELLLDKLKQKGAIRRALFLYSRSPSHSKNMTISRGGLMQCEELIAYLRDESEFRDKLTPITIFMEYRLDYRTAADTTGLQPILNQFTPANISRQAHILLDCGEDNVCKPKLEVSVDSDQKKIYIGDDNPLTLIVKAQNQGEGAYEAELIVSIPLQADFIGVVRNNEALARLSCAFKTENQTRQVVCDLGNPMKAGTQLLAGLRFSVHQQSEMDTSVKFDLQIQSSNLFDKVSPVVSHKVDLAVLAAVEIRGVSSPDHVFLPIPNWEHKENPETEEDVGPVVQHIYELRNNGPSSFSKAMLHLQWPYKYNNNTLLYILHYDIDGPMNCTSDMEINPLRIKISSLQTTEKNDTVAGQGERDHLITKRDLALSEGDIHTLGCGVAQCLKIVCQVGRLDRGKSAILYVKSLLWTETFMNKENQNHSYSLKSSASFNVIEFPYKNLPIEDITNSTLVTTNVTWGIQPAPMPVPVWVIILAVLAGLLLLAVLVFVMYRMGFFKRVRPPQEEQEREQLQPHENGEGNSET

IC50 (Integrin alpha-V) [nM] | IC50 (Integrin alpha-V/beta-3) [nM] | IC50 [4] [nM] | Papp [5] [×10⁻⁶ cm/s] | Compound | IC50 (HUVEC [1]) [nM] | IC50 (HUVEC [2]) [nM] | IC50 (HUVEC [3]) [nM]
– | – | – | – | CC(C)[C@@H]1NC(=O)[C@@H](Cc2ccccc2)NC(=O)[C@H](CC(=O)O)NC(=O)CNC(=O)[C@H](CCCN=C(N)N)NC1=O [CYCLORGDFV] | 4500 | 530 | 3100
310 | 7 | 6300 | – | O=C(O)CCN1CCc2cc(Oc3cccc4c3nc3n4CCCN3)ccc2C1=O | – | – | –
600 | 39 | > 10000 | – | Cn1c(N)nc2c(Oc3ccc4c(c3)CCN(CCC(=O)O)C4=O)cccc21 | – | – | –
2050 | 230 | – | – | Cn1c(N)nc2c(Oc3ccc(C(=O)NCCC(=O)O)cc3)cccc21 | – | – | –
4800 | 180 | > 10000 | – | Cn1c(N)nc2c(Oc3ccc4c(c3)CN(CCC(=O)O)C4=O)cccc21 | – | – | –
5 | 1 | 323 | – | O=C(O)CC(c1cccnc1)N1CCc2cc(Oc3cccc4c3nc3n4CCCN3)ccc2C1=O (stereo not given) | 4300 | 37 | 1100
4300 | 370 | > 10000 | – | Cn1c(N)nc2c(Oc3ccc4c(c3)CCCN(CCC(=O)O)C4=O)cccc21 | – | – | –
14 | 2 | 167 | 8.96 | O=C(O)CC(c1ccc2c(c1)OCO2)N1CCc2cc(Oc3cccc4c3nc3n4CCCN3)ccc2C1=O (stereo not given) | 1100 | 40 | 2900
